# An excerpt weighted towards active compounds, which were near 1.8% of everything screened.
# STAT3 activator: IL-6 driven STAT3 reporter potentiators, primary screen, U3A cells, luciferase, luminescence, MLSCN library. IL-6 STAT3-luciferase reporter; 100% = signal with IL-6 EC80 alone. activation (% of control), % at 5.6 µM. actives 0.91% (n = 190,000). AID 871, 2007;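 active means activation above the screen-wide mean of compound activation plus 3 SD, cut at about 130% in these data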;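 further: 0% = background luminescence of wells with medium and substrate only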
#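 system = STAT3-luciferase reporter U3A cells | reagent = IL-6 stimulus at 33 ng/mL final | timing = 1 h compound pre-exposure, 6 h IL-6 stimulation, 37 °C | measured by = luminescence | evaluation = % activation versus median of IL-6-stimulated wells | control set = IL-6-only wells as 100% reference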
# TRAIL sens C8: viability loss with TRAIL in NB7+C8 cells, primary screen, TRAIL sensitizer project, cell-based, ATPlite luminescence; inhibition (viability loss, TRAIL sensitization), % at 10 µM; actives 1% (n = 360,000); AID 624354, 2012;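 active means compounds causing at least 50% loss of cell viability in the single-dose screen, relative to plate controls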
# STAT1 inh: STAT1 signaling inhibitors, primary screen, cell-based, HTS, luciferase reporter. NIH 3T3 STAT1-luciferase reporter, IFN-gamma, luminescence. inhibition, % at 5.5 µM. actives 0.35% (n = 200,000);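 active means inhibition above a set limit, the mean inhibition across all tested compounds plus 3 SD, cut at about 34% in these data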;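 further: 0% = IFN-gamma with DMSO and 100% = IFN-gamma with 300 µM nifuroxazide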
# STAT3 inh-1: IL-6 driven STAT3 reporter inhibitors, primary screen, U3A cells, luciferase, luminescence, MLSCN library. inhibition, % at 5.5 µM. AID 862, 2007. IL-6 STAT3-luciferase reporter; host cell line lacks STAT1. actives 0.89% (n = 190,000);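 active means inhibition above the mean inhibition across all screened compounds plus 3 SD, cut at about 44% in these data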;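 further: 0% = DMSO only wells and 100% = 100 µM nifuroxazide control wells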
# PPC-1+TRAIL kill: compounds killing PPC-1 cancer cells with TRAIL present, primary screen, TRAIL potentiator project, ATPLite luminescence, uHTS; cell killing (% activity), % at 4 µM or 5 µM; actives 0.41% (n = 220,000); PPC-1 cells + TRAIL, ATPLite viability luminescence;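 active means cell killing above 50% in the first pass at 4 µM, then a duplicate retest at 5 µM averaging 50% or more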;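 further: plate controls were cells with TRAIL plus DMSO for no effect and medium-only wells lacking cells for full effect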
# STAT3 inh-2: STAT3 reporter inhibitors, retest of hits, confirmation, U3A cells, luciferase, luminescence | shares compounds with STAT3 inh-1 | IL-6 STAT3 luciferase reporter; cell line lacks STAT1 | inhibition, % at 5.7 µM | actives 45% (n = 1,200) | AID 1265, 2008;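 active means inhibition above the hit cutoff computed for the primary STAT3 screen, cut at about 44% in these data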;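 further: 0% = IL-6 plus DMSO and 100% = IL-6 plus nifuroxazide control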
# NFkB inh 2: NF-kB reporter inhibitors in human cells, confirmation, counter-screen for STAT3 inhibitor project, cell-based, HEK293T, luciferase, TNF-alpha stimulus | shares compounds with STAT3 inh-1 | TNF-alpha induced | inhibition, % at 5.7 µM | actives 36% (n = 1,200);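 active means inhibition above the mean of solvent-only control wells plus 3 SD, cutoff set per campaign, cut at about 13% in these data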;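 further: 0% = TNF-alpha with DMSO and 100% = TNF-alpha with MG high control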
# STAT1 inh 2: STAT1 reporter inhibitors, IFN-gamma induced, confirmation, counter-screen for STAT3 inhibitor project, cell-based, NIH 3T3, luciferase luminescence | shares compounds with STAT3 inh-1 | NIH 3T3 STAT1-luciferase reporter | inhibition, % at 5.7 µM | actives 27% (n = 1,200);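 active means inhibition above the mean plus 3 SD of solvent-only control wells, limit set per screening run, cut at about 16% in these data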;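 further: 0% = DMSO with IFN-gamma and 100% = nifuroxazide control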
# * = called active by the depositor; . = no result shown.
SMILES,STAT3 activator,TRAIL sens C8,STAT1 inh,STAT3 inh-1,PPC-1+TRAIL kill,STAT3 inh-2,NFkB inh 2,STAT1 inh 2
CCOC(=O)c1ccc(NC(=O)c2ccc(CN3CCOCC3)cc2)cc1,45.4,25.5,7.0,67.9*,0.7,69.4*,11.6,6.7
COc1cc(/C=N/N2C(=O)c3ccccc3C2=O)ccc1O,99.5,0.8,7.7,3.2,7.8,.,.,.
Cc1ccc(SC2=C(C(=O)O)CCCC2)cc1,.,-3.0,.,.,.,.,.,.
COc1ccc(NC(=O)c2c(Nc3ccccc3)sc(C(=O)c3ccc(F)cc3)c2N)cc1,49.5,30.2,23.9,61.0*,-0.2,37.4,35.1*,42.9*
COc1ccc(-c2ccc3ccccc3n2)cc1,54.9,57.5*,23.2,55.0*,43.3,17.8,-22.8,-107.3
Nc1nc(Cl)cc(N2CCC(c3cc(-c4ccc(Cl)cc4)n[nH]3)CC2)n1,61.1,28.5,24.2,52.6*,-7.5,45.6*,-3.4,21.0*
O=C(c1cc(-c2ccccc2Cl)nc2ccccc12)N1CCN(c2ccccn2)CC1,.,18.4,.,.,.,.,.,.
NC(c1ccccc1)c1cccs1 (stereo not given),.,-10.5,.,.,.,.,.,.
CNC(=O)OCc1snc(-c2ccccc2)c1COC(=O)NC,.,-2.4,.,.,.,.,.,.
O=C(/C=C/c1ccc([N+](=O)[O-])cc1)Nc1ncc([N+](=O)[O-])s1,60.9,59.5*,-50.9,49.5*,17.8,-28.1,-48.4,-184.7
C/C(=N/NC(=O)c1ccccn1)c1ccco1,65.5,54.2*,-8.8,43.6*,32.8,11.0,-15.6,-42.9
Cc1cccc(NC(=O)c2ccc3c(Cl)c4c(nc3c2)CCCC4)n1,51.4,69.9*,-52.1,64.0*,35.9,24.7,-7.3,-112.0
CCOC(=O)N1CCN(C(=O)C(C)N(c2ccc(Oc3ccccc3)cc2)S(C)(=O)=O)CC1 (stereo not given),92.9,5.6,-1.5,12.7,32.5,.,.,.
O=C(Nc1ccc(N2CCCC2)cc1)c1cccc(F)c1,63.2,12.2,-22.8,48.2*,23.0,-3.2,-24.3,-140.0
COC(=O)c1ccc(NC(=O)Nc2ccccc2F)cc1,63.5,37.0,-13.9,47.8*,46.1,21.1,-32.7,-107.0
Cc1cc(/C=C2/SC(=S)N(c3cccc(C(F)(F)F)c3)C2=O)c(C)n1-c1cccnc1,33.6,18.8,27.7,77.8*,.,83.7*,33.2*,31.2*
N=c1c2c(n(Cc3ccccc3)c3c1CCC3)CCC2,62.5,18.3,26.2,48.9*,16.1,35.4,1.9,23.7*
O=C(c1cc2sccc2n1Cc1ccc(F)cc1)N1CCN(c2nc3ccccc3s2)CC1,62.1,35.5,22.0,46.6*,24.9,36.4,8.4,16.9*
Cc1ccc(S(=O)(=O)CC2CSc3nc4ccccc4n32)cc1 (stereo not given),31.7,2.2,33.7,87.9*,15.8,84.0*,34.3*,31.9*
CCn1c(=O)n(CC)c2cc(N3CCCC3)c(NC(=O)c3cccc(OC)c3)cc21,.,-10.8,.,.,.,.,.,.
O=S(=O)(Nc1nc2ccccc2nc1N1CCN(CCO)CC1)c1cc(F)ccc1F,.,9.2,.,.,.,.,.,.
C=CCNC(=O)c1ccc([N+](=O)[O-])c(Cl)c1,100.3,9.5,0.4,4.5,3.6,.,.,.
COc1ccccc1-n1c(-c2ccccc2)c[nH]c1=S,99.2,4.6,-7.2,0.8,6.6,.,.,.
CCN(CC(=O)Nc1ccc(NC(C)=O)cc1)C(=O)c1ccc(=O)n(C)n1,.,13.0,.,.,.,.,.,.
O=C(COC(=O)c1cnccn1)NCc1ccccc1Cl,.,-8.3,.,.,.,.,.,.

# Compound activity deposited in PubChem BioAssay by several laboratories.
